Experimental data reported in ChEMBL document CHEMBL1155908, “Muscarinic receptor 1 agonist activity of novel N-arylthioureas substituted 3-morpholino arecoline derivatives in Alzheimer's presenile dementia models” (Bioorg Med Chem, 2008).
The source made the active and inactive calls. No cut-off for these calls is given here.

Key:
[1] = test system: Cortex; assay: Stimulation of (1,4,5)-trisphosphate formation in Wistar rat cerebral cortex relative to basal; assay type: functional; set-up: concentration or dose not given beside the values
Summary of the method: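 Rat cerebral cortex slices were labelled with [3H]myoinositol, then stimulated with compound at 1–500 µmol/l. Basal IP3 was measured, and acetylcholine iodide served as the reference stimulus. [3H]IP3 formed was counted by liquid scintillation. Values are mean and SD of three experiments, each run in duplicate.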

[2] = target: T1, Muscarinic acetylcholine receptor M1 (Rattus norvegicus, UniProt P08482); assay: Displacement of [3H]QNB from muscarinic M1 receptor Wistar rat cortex synaptosomal membrane
T1 sequence (P08482 whole entry): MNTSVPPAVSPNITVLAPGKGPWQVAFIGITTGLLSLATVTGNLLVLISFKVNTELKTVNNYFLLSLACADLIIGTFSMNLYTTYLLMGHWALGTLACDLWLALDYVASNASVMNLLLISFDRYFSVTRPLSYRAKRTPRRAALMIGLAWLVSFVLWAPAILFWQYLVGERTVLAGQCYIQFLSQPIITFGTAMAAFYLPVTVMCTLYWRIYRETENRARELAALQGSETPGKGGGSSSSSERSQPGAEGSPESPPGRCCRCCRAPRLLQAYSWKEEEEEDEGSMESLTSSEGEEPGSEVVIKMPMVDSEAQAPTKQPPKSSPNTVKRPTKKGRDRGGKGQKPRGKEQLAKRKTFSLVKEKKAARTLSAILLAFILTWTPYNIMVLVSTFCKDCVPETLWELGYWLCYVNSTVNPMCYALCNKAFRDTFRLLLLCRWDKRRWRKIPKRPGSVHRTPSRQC
Summary of the method: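 Male Wistar rat cortex synaptosomal membranes were prepared in Tris–HCl 50 mmol/L pH 7.4 with 0.32 mol/L sucrose, spun at 1000g then 32,000g at 4 °C, and resuspended in 50 mmol/L phosphate buffer pH 7.4 with MgCl2. Membrane protein was incubated with 0.2 nM [3H]QNB and displacer for 2 h at 37 °C, then GF/B filtered and counted by scintillation. IC50 and Ki were obtained by curve analysis.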

[3] = species: Rattus norvegicus; assay: Reversal of scopolamine-induced memory loss in Wistar rat assessed as reduction of number of mistakes relative to control; assay type: functional
Summary of the method: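 Passive avoidance step-down task run on male Wistar rats, 200–250 g, n = 8, with scopolamine-induced memory loss. Mistakes were counted. The dose range tested was 0.05–0.2 mg/kg, and 0.1 mg/kg was used in the in vivo studies.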

[4] = species: Rattus norvegicus; assay: Reversal of scopolamine-induced learning impairment and memory loss in Wistar rat on elevated plus maze assessed as transfer latency time on day 2 relative to control; assay type: functional
Summary of the method: (§1)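 Elevated plus maze, male Wistar rats. Scopolamine alone or with compound was given 30 min before a 90 s exploration, and saline 0.9% was given to controls. Transfer latency from the open-arm end to a closed arm was timed on day 1, then retested in the same animals on day 2. Mean ± SEM.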

[5] = species: Rattus norvegicus; assay: Reversal of scopolamine-induced learning impairment and memory loss in Wistar rat on elevated plus maze assessed as transfer latency time on day 1 relative to control; assay type: functional; summary of the method: as §1
[6] = species: Rattus norvegicus; assay: Effect on scopolamine-induced spartial working memory loss in Wistar rat on Y maze assessed as alteration behavior; assay type: functional
Summary of the method: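 Y maze, male Wistar rats, 200–250 g. Compound plus scopolamine was given 30 min before free exploration. Arm entries were recorded visually. Alternation was scored as successive entries into all three arms over overlapping triplets. Percent alternation = actual alternations / (total entries − 2) × 100.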

IC50 [2] [µM] | Ki [2] [µM] | Structure (SMILES) | Activity [1] [%] | Activity [3] | Activity [4] | Activity [5] | Activity [6] [%]
– | – | CC(=O)OCC[N+](C)(C)C [ACETYLCHOLINE] | 268 | – | – | – | –
112 | 31 | CN1CCC=C(C2CN(C(=S)Nc3ccc(Cl)cc3Cl)CCO2)C1 (centres undefined) | 116 | Active | – | – | –
153 | 49 | CN1CCC=C(C2CN(C(=S)Nc3ccccc3)CCO2)C1 (centres undefined) | 101 | – | – | – | –
362 | 98 | COc1ccccc1NC(=S)N1CCOC(C2=CCCN(C)C2)C1 (centres undefined) | 100 | – | – | – | –
515 | 214 | CN1CCC=C(C2CN(C(=S)Nc3ccccc3Cl)CCO2)C1 (centres undefined) | 100 | – | 43 s | 60 s | –
120 | 41 | COc1cccc(NC(=S)N2CCOC(C3=CCCN(C)C3)C2)c1 (centres undefined) | 106 | Active | – | – | –
15 | 4 | COc1ccc(NC(=S)N2CCOC(C3=CCCN(C)C3)C2)cc1 (centres undefined) | 178 | 10 | Active | Active | 60
67 | 15 | CN1CCC=C(C2CN(C(=S)Nc3ccccc3F)CCO2)C1 (centres undefined) | 129 | Active | – | – | 58
1.2 | 0.31 | CN1CCC=C(C2CN(C(=S)Nc3ccc(Cl)cc3)CCO2)C1 (centres undefined) | 216 | 10 | 9 s | 34 s | 64
31 | 7 | CN1CCC=C(C2CN(C(=S)Nc3ccc(F)cc3)CCO2)C1 (centres undefined) | 155 | 11 | Active | Active | 61
236 | 85 | CN1CCC=C(C2CN(C(=S)Nc3cccc(Cl)c3)CCO2)C1 (centres undefined) | 103 | – | – | – | –
